Our source for the Kd values is paper PMC4775309 (Biochemistry, 2016).

Assay in all cases: Fluorescence quenching binding assay, NADPH-free apoenzyme
One assay addresses wild-type EryKR1 (Saccharopolyspora erythraea, UniProt Q03131). Summed up: (§1)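 Cofactor removed by dialysis, 36 h, against 50 mM potassium phosphate pH 7.5 with 1 M KBr, 5 mM EDTA and 10% glycerol, then 36 h into 50 mM sodium phosphate pH 7.5 with 10% glycerol. Apoenzyme (1 μM) titrated with (±)-2-methyl-3-ketopentanoyl-SNAC (0–50 mM final), 20 min at room temperature. Fluorescence read at pH 7.2 and 30 °C (ex 280, em 338 nm). Quenching (Fapo−Fobs) fitted to a one-site saturation model for Kd.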

For a further assay, the target named is T1, wild-type EryKR3^0 (Saccharopolyspora erythraea, UniProt Q03132).
T1 sequence (Q03132 1132-1297 limits assumed): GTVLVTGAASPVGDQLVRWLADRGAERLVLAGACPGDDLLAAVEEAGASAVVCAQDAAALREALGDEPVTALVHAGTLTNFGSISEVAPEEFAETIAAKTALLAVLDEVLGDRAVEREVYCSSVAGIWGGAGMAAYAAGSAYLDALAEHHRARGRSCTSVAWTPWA
Summed up: as §1

The target of a further assay is T2, wild-type PicKR3^0 (Streptomyces venezuelae, UniProt Q9ZGI4).
T2 sequence (Q9ZGI4 1150-1343 limits assumed): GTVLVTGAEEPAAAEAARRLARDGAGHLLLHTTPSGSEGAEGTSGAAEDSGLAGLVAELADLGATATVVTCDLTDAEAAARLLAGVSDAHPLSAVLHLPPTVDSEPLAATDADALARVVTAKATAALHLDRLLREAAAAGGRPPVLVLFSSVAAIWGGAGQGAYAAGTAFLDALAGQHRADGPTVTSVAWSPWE
Summed up:
as §1

Chain of wild-type EryKR1 (Q03131 1613-1790 limits assumed): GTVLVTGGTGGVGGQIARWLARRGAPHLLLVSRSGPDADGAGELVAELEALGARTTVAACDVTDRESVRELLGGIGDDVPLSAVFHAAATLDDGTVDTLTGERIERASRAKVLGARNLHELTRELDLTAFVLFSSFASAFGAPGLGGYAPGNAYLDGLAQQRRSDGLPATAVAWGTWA

With `CCC(=O)C(C)C(=O)SCCNC(C)=O` (racemic) [compound 1, (±)-2-methyl-3-ketopentanoyl-N-acetycysteamine (SNAC) thioester], the Kd on wild-type EryKR1 worked out at 7.7 ± 0.4 mM; at wild-type EryKR3^0, 8 ± 0.4 mM; on wild-type PicKR3^0, 5 ± 0.3 mM.

The term Kd denotes the constant that tells how readily two partners part at equilibrium. A higher Kd goes with weaker binding.
